Test results reported in ChEMBL document CHEMBL4393661, “PRODRUGS FOR NITROREDUCTASE BASED CANCER THERAPY- 2: Novel amide/Ntr combinations targeting PC3 cancer cells” (Eur J Med Chem, 2019).

Columns and labels:
PC-3 [1] = experiment: Cytotoxicity in human PC3 cells assessed as reduction in cell viability at 180 nM measured after 48 hrs by SRB assay; format: cell-based; conditions: pc-3, 48 h, 0.18 µM
Procedure, shortened: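 They were exposed for 48 h to prodrug alone at 180 nM final, without enzyme or NADH, with 25 mM Tris-HCl as vehicle control. Cells were fixed with 12.5% TCA for 1 h at 4 °C, stained with 0.4% SRB and read at 492 nm as % cell survival, in triplicate.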

PC-3 [2] = experiment: Cytotoxicity against human PC3 cells assessed as reduction in cell viability measured after 48 hrs in presence of Staphylococcus saprophyticus nitroreductase and NADH by SRB assay; format: cell-based; conditions: PC-3, 48 h
Procedure, shortened: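 Prodrug at 180, 18 or 1.8 nM was premixed with Ssap-NtrB (31 µg/mL final) and NADH (600 µM final; 900 µM for CB1954) in 25 mM Tris-HCl pH 7.5, then added for 48 h under aerobic conditions. Cells were fixed with 12.5% TCA, stained with SRB and read at 492 nm, in triplicate.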

[3] = Solubility of the compound in 15% DMSO; format: physicochemical
[4] = target: T1, Staphylococcus saprophyticus nitroreductase (Staphylococcus saprophyticus subsp. saprophyticus (strain ATCC 15305 / DSM20229 / NCIMB 8711 / NCTC 7292 / S-41), UniProt Q4A0P1); experiment: Substrate activity at Staphylococcus saprophyticus nitroreductase expressed in Escherichia coli assessed as half life […] at 100 uM by HPLC analysis (0 to 5 mins at 20% ACN, 25 to 35 min at 80% ACN, 40 to 45 min at 20% ACN); format: ADME
T1 sequence (Q4A0P1 whole entry): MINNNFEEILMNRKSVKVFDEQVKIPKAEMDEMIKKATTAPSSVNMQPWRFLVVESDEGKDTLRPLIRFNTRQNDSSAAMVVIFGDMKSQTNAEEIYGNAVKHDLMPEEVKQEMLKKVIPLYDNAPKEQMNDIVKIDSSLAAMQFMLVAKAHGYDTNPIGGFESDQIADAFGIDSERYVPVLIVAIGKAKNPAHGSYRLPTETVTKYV

Putative nitroreductase [5] = target: T2, Putative nitroreductase (Staphylococcus saprophyticus subsp. saprophyticus (strain ATCC 15305 / DSM20229 / NCIMB 8711 / NCTC 7292 / S-41), UniProt Q4A0P1); experiment: Substrate activity at Staphylococcus saprophyticus nitroreductase expressed in Escherichia coli assessed as retention time […] at 100 uM by HPLC analysis (0 to 5 mins at 20 % ACN, 15 to 22 min at 80% ACN, 27-32 AT 20% ACN); format: ADME
T2 sequence (Q4A0P1 whole entry): T1 sequence (Q4A0P1 whole entry)

Putative nitroreductase [6] = target: T2, Putative nitroreductase; experiment: Substrate activity at Staphylococcus saprophyticus nitroreductase expressed in Escherichia coli assessed as retention time in the presence of NADPH at 100 uM by HPLC analysis (0 to 5 mins at 20% ACN, 25 to 35 min at 80% ACN, 40 to 45 min at 20% ACN); format: ADME
[7] = Cytotoxicity against human PC3 cells assessed as cell viability at 9 to 150 uM measured after 48 hrs by MTT assay relative to control; format: cell-based, PC-3; conditions: read-out: Activity
Procedure, shortened: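 They were treated for 48 h at 9, 18, 39, 78 and 150 µM, with 1% DMSO as vehicle control. Viability was read by MTT at 550 nm.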

[8] = Cytotoxicity against human HUVEC cells assessed as cell viability at 9 to 150 uM measured after 48 hrs by MTT assay relative to control; format: cell-based; conditions: read-out: Activity
Procedure, shortened: (§1)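 Hep3B and HUVEC cells were grown in high-glucose medium with 10% heat-inactivated FBS and 2 mM glutamine at 37 °C in 5% CO2. Cells were seeded at 5x10^4 per well and left 24 h to attach. They were then exposed for 48 h to 150, 75, 39, 19 and 9 µM, with 1% DMSO as vehicle control. Viability was read by MTT at 550 nm as (OD sample/OD control)×100.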

[9] = Cytotoxicity against human Hep3B cells assessed as cell viability at 9 to 150 uM measured after 48 hrs by MTT assay relative to control; format: cell-based, Hep 3B2; conditions: read-out: Activity; procedure, shortened: as §1
[10] = target: T1, Staphylococcus saprophyticus nitroreductase; experiment: Substrate activity at Staphylococcus saprophyticus nitroreductase expressed in Escherichia coli assessed as half life […] at 100 uM by HPLC analysis (0 to 5 mins at 20 % ACN, 15 to 22 min at 80% ACN, 27-32 AT 20% ACN); format: ADME

Structure (SMILES): NC(=O)c1cc(N2CC2)c([N+](=O)[O-])cc1[N+](=O)[O-] [TRETAZICAR]
- Activity (PC-3 [1]): Non-Toxic

Structure (SMILES): O=C(Nc1ccccc1NC(=O)c1ccc([N+](=O)[O-])cc1)c1ccc([N+](=O)[O-])cc1
- IC50 (PC-3 [2]): 14.3 nM
- solubility [3]: Soluble
- half-life at 100 µM [4]: < 3.2 h
- Activity (PC-3 [1]): Non-Toxic
- Retention_time (Putative nitroreductase [5]): 21.38 min
- Retention_time (Putative nitroreductase [6]): 22.08 min
- viability at 48 h, up to 150 µM [7]: > 80%
- viability at 48 h, up to 150 µM [8]: > 80%
- viability at 48 h, up to 150 µM [9]: > 80%

Structure (SMILES): CC(=O)Nc1cc([N+](=O)[O-])ccc1Br
- IC50 (PC-3 [2]): 10200 nM
- half-life [10]: < 0.2 h
- Activity (PC-3 [1]): Non-Toxic
- Retention_time (Putative nitroreductase [5]): 13.88 min
- viability at 48 h, up to 150 µM [7]: > 80%
- viability at 48 h, up to 150 µM [8]: > 80%
- viability at 48 h, up to 150 µM [9]: > 80%

Structure (SMILES): O=C(NCCNC(=O)c1ccc([N+](=O)[O-])cc1)c1ccc([N+](=O)[O-])cc1
- IC50 (PC-3 [2]): 31.1 nM
- solubility [3]: Soluble
- half-life at 100 µM [4]: < 2.54 h
- half-life [10]: < 1.2 h
- Activity (PC-3 [1]): Non-Toxic
- Retention_time (Putative nitroreductase [5]): 18.65 min
- Retention_time (Putative nitroreductase [6]): 17.86 min
- viability at 48 h, up to 150 µM [7]: > 80%
- viability at 48 h, up to 150 µM [8]: > 80%
- viability at 48 h, up to 150 µM [9]: 51 to 80%

Structure (SMILES): CCN(C(C)=O)c1cc([N+](=O)[O-])ccc1Br
- IC50 (PC-3 [2]): 12600 nM
- half-life [10]: < 0.1 h
- Activity (PC-3 [1]): Non-Toxic
- Retention_time (Putative nitroreductase [5]): 15.18 min
- viability at 48 h, up to 150 µM [7]: > 80%
- viability at 48 h, up to 150 µM [8]: > 80%
- viability at 48 h, up to 150 µM [9]: > 80%

Structure (SMILES): O=C(NC1CCCCC1NC(=O)c1ccc([N+](=O)[O-])cc1)c1ccc([N+](=O)[O-])cc1 (stereo not drawn)
- IC50 (PC-3 [2]): 15.5 nM
- solubility [3]: Soluble
- half-life at 100 µM [4]: < 1.8 h
- half-life [10]: < 0.52 h
- Activity (PC-3 [1]): Non-Toxic
- Retention_time (Putative nitroreductase [5]): 20.91 min
- Retention_time (Putative nitroreductase [6]): 20.85 min
- viability at 48 h, up to 150 µM [7]: > 80%
- viability at 48 h, up to 150 µM [8]: > 80%
- viability at 48 h, up to 150 µM [9]: > 80%

Structure (SMILES): O=C(Nc1ccc(NC(=O)c2ccc([N+](=O)[O-])cc2)cc1)c1ccc([N+](=O)[O-])cc1
- solubility [3]: Soluble
- Retention_time (Putative nitroreductase [5]): 16.61 min
- viability at 48 h, up to 150 µM [7]: > 80%
- viability at 48 h, up to 150 µM [8]: > 80%
- viability at 48 h, up to 150 µM [9]: 51 to 80%

Structure (SMILES): O=C(NCCCCNC(=O)c1ccc([N+](=O)[O-])cc1)c1ccc([N+](=O)[O-])cc1
- IC50 (PC-3 [2]): 36.8 nM
- solubility [3]: Soluble
- Activity (PC-3 [1]): Non-Toxic
- Retention_time (Putative nitroreductase [5]): 19.02 min
- viability at 48 h, up to 150 µM [7]: > 80%
- viability at 48 h, up to 150 µM [8]: > 80%
- viability at 48 h, up to 150 µM [9]: > 80%

Structure (SMILES): O=C(Nc1cccc(NC(=O)c2ccc([N+](=O)[O-])cc2)c1)c1ccc([N+](=O)[O-])cc1
- IC50 (PC-3 [2]): 33.4 nM
- solubility [3]: Soluble
- Activity (PC-3 [1]): Non-Toxic
- Retention_time (Putative nitroreductase [5]): 21.88 min
- Retention_time (Putative nitroreductase [6]): 21.98 min
- viability at 48 h, up to 150 µM [7]: > 80%
- viability at 48 h, up to 150 µM [8]: > 80%
- viability at 48 h, up to 150 µM [9]: > 80%

Structure (SMILES): O=C(c1ccc([N+](=O)[O-])cc1)N1CCN(C(=O)c2ccc([N+](=O)[O-])cc2)CC1
- IC50 (PC-3 [2]): 18 nM
- solubility [3]: Soluble
- half-life at 100 µM [4]: < 1.42 h
- Activity (PC-3 [1]): Non-Toxic
- Retention_time (Putative nitroreductase [5]): 17.28 min
- Retention_time (Putative nitroreductase [6]): 17.6 min
- viability at 48 h, up to 150 µM [7]: 51 to 80%
- viability at 48 h, up to 150 µM [8]: > 80%
- viability at 48 h, up to 150 µM [9]: > 80%

Structure (SMILES): O=C(NC1CCCC(NC(=O)c2ccc([N+](=O)[O-])cc2)C1)c1ccc([N+](=O)[O-])cc1 (stereo not drawn)
- IC50 (PC-3 [2]): 30.5 nM
- solubility [3]: Soluble
- half-life at 100 µM [4]: < 0.26 h
- half-life [10]: < 2 h
- Activity (PC-3 [1]): Non-Toxic
- Retention time (Putative nitroreductase [5]): 19.4 to 20.6 min
- Retention time (Putative nitroreductase [6]): 19.4 to 20.1 min
- viability at 48 h, up to 150 µM [7]: 51 to 80%
- viability at 48 h, up to 150 µM [8]: > 80%
- viability at 48 h, up to 150 µM [9]: > 80%
